# Compound activity from PubChem BioAssay.
# Only a selection was taken, and hits are over-represented in it overall.
# Lung fibro prol = blocks proliferation of human lung fibroblasts. actives 1.1% (n = 85,000). viability, % at 10 µM. LL 47 human lung fibroblast viability, ATP luminescence; stronger effect = lower value;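 active means viability at or below 50% in the single dose screen; inactive means viability above 50%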;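 further: compound exposure lasted 72 h before the ATP readout; 100% = median luminescence of untreated cell-only wells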
#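 Assay system: human lung fibroblast line LL 47, low passage. Input: 1,150 fibroblasts seeded per well. Times: overnight cell rest, 72 h compound treatment at 37 °C. Evaluation: % viability of median cell-only signal. Technique: luminescent ATP detection, CellTiter-Glo. Control set: cell-only wells, no compound.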
# bCat KO growth = beta-catenin-lacking colon tumor cell growth suppression; HCT116 beta-catenin knockout viability, CellTiter-Glo, 60 h; stronger effect = lower value; viability, % at 10 µM; actives 1.5% (n = 140,000);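 active means viability at or under a set limit, the compound median less 4 SD, cut at about 6% in these data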;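 further: 0% = Hyamine 1622 control at 20 µM and 100% = untreated cell control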
# HUVEC prolif 384 = blocks proliferation of human endothelial cells. HUVEC proliferation, CellTiter-Glo luminescence, 72 h; stronger effect = lower value. viability, % at 10 µM (by protocol). actives 1.1% (n = 86,000). AID 648;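 active means viability at or below 30%; inactive means viability above 30%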;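 further: 100% = median luminescence of DMSO-only cell control wells on each plate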
# PTEN del growth = PTEN-deleted cell growth suppression. HCT116 PTEN-null viability, CellTiter-Glo, 60 h; stronger effect = lower value. actives 1.2% (n = 140,000). viability, % at 10 µM. AID 827;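 active means viability at or below a set limit, 4 SD under the median of all tested compounds, cut at about 3.7% in these data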;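 further: PTEN knockout HCT116 line with beta catenin targeted HCT116 as companion control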
# H69AR growth 86K = growth inhibitors of human H69AR lung tumor cells; H69AR lung tumor viability, ATP luminescence, 72 h; stronger effect = lower value; actives 6% (n = 85,000); viability, % at 10 µM;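 active means viability at or below 40%; inactive means viability above 40%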;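 further: multidrug resistant small cell line overexpressing MRP-1 efflux transporter; 100% = mean luminescence of untreated control wells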
# An asterisk follows results filed as active; . = no result shown.
SMILES,Lung fibro prol,bCat KO growth,HUVEC prolif 384,PTEN del growth,H69AR growth 86K
Oc1oc(-c2cccc3ccccc23)nc1C=NCc1ccccc1,.,95,.,93,.
CCOC(=O)c1c(C)oc2c1c(C=NCC1CCCO1)c(O)c1ccccc12 (configuration not stated),98,70,88,70,26*
O=C(CSc1nnc(-c2cccs2)n1Cc1ccccc1)NCc1ccc2c(c1)OCO2,89,78,85,69,75
C=CCn1cnc2c(c1=O)c1nc3ccccc3nc1n2/N=C/c1cccc(OC)c1,92,.,49,.,22*
CN1/C(=C\C=Nc2ccc3ccccc3c2)C(C)(C)c2ccccc21,.,47,.,50,.
O=C(CSc1ncnc2c1oc1ccccc12)Nc1nc2ccccc2s1,103,68,16*,75,13*
Cc1cccc(Cn2cc(/C=C/[N+](=O)[O-])c3ccccc32)c1,.,3.2*,.,3.0*,.
OC1(c2cccc(C(F)(F)F)c2)CCN(c2ncnc3c2[nH]c2ccccc23)CC1,81,1.2*,46,1.3*,19*
O=C(Cn1sc2ccccc2c1=O)NC12CC3CC(CC(C3)C1)C2,.,0.7*,.,1.1*,.
COc1ccc(CNc2nc(S(=O)(=O)c3ccccc3)c(Cl)s2)cc1OC,.,19,.,23,.
CS(=O)(=O)Nc1cccc(C2=NN(C(=O)c3ccccc3Cl)C(c3ccccc3O)C2)c1 (configuration not stated),.,80,.,85,.
O=c1c(-c2cc3ccccc3o2)[n+]([O-])c2ccccc2n1OCc1ccccn1,94,98,66,94,36*
COC(=O)c1cccc(NC(=O)/C=C/c2cccc([N+](=O)[O-])c2)c1,.,101,.,108,.
CSc1ncccc1C(=O)OCc1ccccc1,99,96,102,100,105
O=C(CSc1nc2ccc([N+](=O)[O-])cc2[nH]1)NCCc1ccccc1,.,96,.,91,.
CCOC(=O)c1c(-c2ccccc2)oc2ccc(O)c(CN3CCCC3)c12,59,17,3.5*,15,5.3*
CCOC(=O)c1c(NC(=O)CSc2nnnn2CC)sc(C)c1C,84,92,102,101,31*
C[C@@H]1C[C@H](Nc2ccccc2)c2ccccc2N1C(=O)c1cccnc1,94,62,89,75,20*
C=CCN(CC=C)S(=O)(=O)c1ccc2nc(NC(=O)C(C)C)sc2c1,51,105,26*,101,14*
Cc1c(-c2nc(N)nc(Nc3ccccc3F)n2)oc2ccccc12,78,64,79,67,20*
CC(=O)c1ccc(Sc2nnnn2-c2ccccc2)c([N+](=O)[O-])c1,.,5.7*,.,6,.
COC(=O)c1ccccc1NC(=O)c1ccc2c(c1)C(=O)N(Cc1ccco1)C2=O,107,.,92,.,11*
Cc1nc2c(ccc3nc(NC(=O)c4ccc5c(c4)OCCO5)sc32)s1,92,41,7.8*,37,8.2*
CCCC(=O)c1c[nH]c(C(=O)NCCCN2CCOCC2)c1,.,84,.,92,.
COC(=O)c1nn2c(C(F)(F)F)cc(-c3ccc(Br)o3)nc2c1Br,58,.,93,.,33*
SMILES,Lung fibro prol,bCat KO growth,HUVEC prolif 384,PTEN del growth,H69AR growth 86K
C/C(N)=C(/C#N)C(=O)CSc1nc2ccccc2c(=O)n1-c1ccc(C)c(Cl)c1,.,40,.,45,.
COc1ccc(/C=C2\CC/C(=C\c3ccc(OC)c(OC)c3)C2=O)cc1OC,.,58,.,69,.
Cc1c(O)c(S(=O)c2ccccc2)c(=O)n(-c2ccccc2)c1-c1ccccc1 (configuration not stated),.,100,.,90,.
O=C(c1cc(-c2ccco2)nc2ccccc12)N1CCN(c2ccc(F)cc2)CC1,.,93,.,86,.
COCCCn1c(-c2ccco2)nc2ccccc2c1=O,97,92,95,88,96
CCc1ccccc1NC(=O)CN(C)C(=O)Cn1ncc(Cl)c(Cl)c1=O,.,1.8*,.,1.8*,.
CC(=O)N1CCN(c2ccc(NC(=O)c3ccc4c(c3)OCCO4)cc2)CC1,95,73,100,75,105
CN(Cc1ccccc1)S(=O)(=O)c1ccc(C(=O)Nc2nnc(C3CC3)o2)cc1,.,19,.,19,.
CS(=O)(=O)c1ccc(Sc2nc3ccccc3[nH]2)c([N+](=O)[O-])c1,97,65,100,61,1.1*
O=C(Nc1ccccc1)c1cccc(-c2nnc(-c3ccccc3)o2)c1,94,96,19*,89,26*
Cc1cc(C)cc(OCC(=O)Nc2ccc3c(c2)C(=O)c2ccccc2C3=O)c1,.,95,.,107,.
CCN1CCN(c2ncc3c(n2)CC(c2ccc(OC)c(OC)c2)CC3=O)CC1 (configuration not stated),74,55,81,47,19*
CC1CCC(C(C)C)C2=C1C(C#N)(C#N)C(C#N)(C#N)C(c1ccccc1)N2 (configuration not stated),32*,82,28*,87,0.0*
COc1cc(NC(=O)c2ccco2)c(OC)cc1NC(=O)c1cc(OC)c(OC)c(OC)c1,107,66,71,83,24*
O=[N+]([O-])c1ccc(/C=N/Nc2nc(N3CCCCCC3)nc(N3CCCCCC3)n2)o1,85,49,70,32,28*
CC1CCCCC1NC(=O)CN1C(=O)NC(Cc2ccccc2)(Cc2ccccc2)C1=O (configuration not stated),.,100,.,93,.
COc1cccc(/C=N/Nc2ncnc3scc(-c4ccccc4)c23)c1O,.,9,.,14,.
CCOC(=O)c1c(NC(=S)NC(=O)c2ccc(Cn3cc(Cl)cn3)o2)sc2c1CCC(C)C2 (configuration not stated),.,1.9*,.,1.5*,.
CC(C)OCCCNC(=O)CN1C(=O)/C(=C/c2ccccc2)Sc2ccccc21,.,88,.,92,.
COc1cc(C(=O)Oc2ccccc2/C=N/NC(=O)c2ccc(Cl)cc2Cl)cc(OC)c1OC,.,2.7*,.,2.4*,.
O=C(COc1ccccc1-c1ccccc1)N/N=C/c1cccc2ccccc12,.,4.3*,.,4,.
CN(C)CC(C)(C)CNS(=O)(=O)CC12CCC(CC1=O)C2(C)C (configuration not stated),.,94,.,98,.
CN(C)CCNC(=O)c1coc(=O)c(Br)c1,106,88,112,105,64
CC1CN(C(=O)C2(C)CC2(Cl)Cl)CC(C)O1 (configuration not stated),.,95,.,103,.
CCN1N=C(c2ccccc2)Cn2c1nc1ccccc12,96,65,98,76,78
Nc1ccc2c(c1)sc1ccccc12,.,94,.,99,.
O=C(CCN1C(=O)C2C3CCC(C3)C2C1=O)OCC(=O)c1cccc([N+](=O)[O-])c1 (configuration not stated),.,91,.,97,.
O=C(OCn1ncc(Cl)c(Cl)c1=O)c1ccc(C(F)(F)F)cc1,.,3.4*,.,4,.
COc1ccccc1Nc1nc(N)nc(CN2CCC(Cc3ccccc3)CC2)n1,92,77,72,73,40*
N#CC(C(=O)NC1CCCCC1)=C1CCCCCC1,.,80,.,93,.
